Compounds with a hit are over-represented: about 3.7% of the library has one in this group of screens.
MT stabilizer = microtubule stabilizers in HeLa cells, primary screen, imaging, high-content imaging; HeLa tubulin immunostaining HCS, 24 h; share of cells brighter than vehicle mean+2SD; AID 2205, 2009; % tubulin-high responders, % at 10 µM; 200,000 compounds, 0.83% hits;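 active = plate Z-score above 3 for both tubulin-high and condensed-nucleus cell shares, with cell loss under 80%, at 10 µM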;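 note: anti alpha tubulin signal scored within the nucleus-defined area of each cell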
bCat nuc transl = modulators of beta-catenin nuclear translocation, primary screen, imaging, HeLa cells, immunofluorescence, high-content; nuclear translocation activity, % at 5 µM; 190,000 compounds, 0.3% hits; AID 1665, 2009;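 active = nuclear translocation activity above 50% at 5 µM, with a well cell count of 50 or more; inconclusive = wells under 50 cells across six images, flagged as toxic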;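 note: per-cell ratio of nuclear to cytoplasmic median beta-catenin stain intensity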
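Read-out: Nuclear/cytoplasmic beta-catenin signal ratio, % activation | Assay system: Human HeLa cell line | Times: 24 h compound exposure at 37°C, 5% CO2 | Signal: Fluorescence imaging of beta-catenin antibody stain plus DAPI | Dosing: 5 µM primary, 0.02–20 µM confirmation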
Redox H2O2 prof = compounds producing H2O2 with reducing agent – biochemical, NIH compound library profiling, artefact control for MLSCN library redox annotation, primary screen; activation, % at 10 µM; 200,000 compounds, 0.03% hits; DTT-dependent redox cycling H2O2, phenol red/HRP absorbance; 100% = 100 µM peroxide control, 0% = buffer;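 active = activation of at least 50% relative to the plate's high and low controls in the primary single-dose screen; inactive = activation below 50%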;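 note: compound incubated with DTT at 0.8 mM final as the reducing agent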
ROMK mod = ROMK potassium channel modulators, primary screen, cell-based, thallium flux, MLSMR library | B-score at 10 µM | ATP-sensitive inward rectifier potassium channel 1 (Homo sapiens), P48048 | 130,000 compounds, 2% hits | AID 1918, 2009 | Tet-inducible ROMK, thallium flux fluorescence; actives lie on both sides;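 active = signal ratio slope over the read window, or its plate-corrected B-score, at least 3 SD from the plate mean, either direction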;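 note: B-score of the F/F0 ratio slope over 7 to 12 s after thallium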
KCC2 mod = KCC2 cotransporter modulators, thallium flux, primary screen, cell-based, HEK293 KCC2, FluoZin-2 fluorescence, MLSMR. Solute carrier family 12 member 5 (Homo sapiens), Q9H2X9. AID 1456, 2008. KCC2 cells, thallium flux FluoZin-2 fluorescence. 190,000 compounds, 2.2% hits. B-score of Tl+ flux slope (higher = more flux/activation; lower = inhibition) at 10 µM;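 active = thallium flux slope and its plate-corrected score both differing from the plate sample mean at a set confidence after two filtering rounds, in either direction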;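 note: slope of fluorescence scaled to starting intensity during 10 to 20 s after thallium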
Target sequence (Q9H2X9 whole entry, looked up): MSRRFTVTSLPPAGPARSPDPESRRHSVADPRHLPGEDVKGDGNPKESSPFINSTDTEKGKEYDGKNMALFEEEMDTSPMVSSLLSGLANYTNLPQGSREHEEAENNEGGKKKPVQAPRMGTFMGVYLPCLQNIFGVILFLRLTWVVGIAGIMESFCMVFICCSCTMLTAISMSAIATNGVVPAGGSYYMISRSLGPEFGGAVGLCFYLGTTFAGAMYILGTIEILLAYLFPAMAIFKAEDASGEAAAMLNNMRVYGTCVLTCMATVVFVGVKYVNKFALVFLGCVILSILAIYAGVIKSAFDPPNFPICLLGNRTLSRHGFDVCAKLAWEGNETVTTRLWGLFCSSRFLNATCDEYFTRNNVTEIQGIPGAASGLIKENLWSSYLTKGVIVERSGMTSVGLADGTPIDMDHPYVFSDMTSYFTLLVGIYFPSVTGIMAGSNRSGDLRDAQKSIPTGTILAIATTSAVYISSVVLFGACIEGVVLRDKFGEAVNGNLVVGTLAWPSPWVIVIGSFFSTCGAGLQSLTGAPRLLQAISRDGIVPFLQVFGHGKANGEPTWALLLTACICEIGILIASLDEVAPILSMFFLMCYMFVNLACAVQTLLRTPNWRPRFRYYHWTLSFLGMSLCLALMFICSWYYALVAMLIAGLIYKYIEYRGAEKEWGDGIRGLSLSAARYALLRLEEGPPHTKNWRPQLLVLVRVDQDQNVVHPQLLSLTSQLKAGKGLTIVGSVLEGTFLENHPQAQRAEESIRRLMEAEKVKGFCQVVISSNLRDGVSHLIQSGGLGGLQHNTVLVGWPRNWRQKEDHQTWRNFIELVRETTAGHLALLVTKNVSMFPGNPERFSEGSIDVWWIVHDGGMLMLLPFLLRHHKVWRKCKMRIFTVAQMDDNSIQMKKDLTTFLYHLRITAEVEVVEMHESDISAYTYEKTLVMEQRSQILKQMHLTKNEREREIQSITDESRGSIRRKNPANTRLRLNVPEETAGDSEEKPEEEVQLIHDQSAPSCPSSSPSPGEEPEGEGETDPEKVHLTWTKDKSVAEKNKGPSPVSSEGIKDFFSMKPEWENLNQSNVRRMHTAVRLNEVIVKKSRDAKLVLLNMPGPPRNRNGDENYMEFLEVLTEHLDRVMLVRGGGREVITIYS
KCC2 secondary = KCC2 modulators in sodium-free buffer, confirmation, cell-based, HEK293 KCC2, thallium flux, secondary assay; shares compounds with KCC2 mod; 3,700 compounds, 15% hits; normalised thallium flux (F/F0 slope) at 10 µM; FluoZin2 fluorescence; active compounds read high;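 active = thallium flux slope above the same plate's solvent-only control mean plus 3 SD; inconclusive = the two replicate wells disagree; inactive = no significant difference from solvent-only control wells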
KCC2 bumet counter = thallium flux persisting under bumetanide in KCC2 cells, confirmation, counter-screen for KCC2 modulator project, cell-based, HEK293 KCC2, FluoZin2, secondary assay 3. normalized thallium flux at 10 µM. HEK293-KCC2 + bumetanide/ouabain; active compounds read high. shares compounds with KCC2 mod. 3,700 compounds, 49% hits;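 active = thallium entry rate above the same plate's blocked-transporter control wells by more than 3 SD; inconclusive = the two repeat wells disagree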;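 note: raw slope of fluorescence over initial fluorescence between 10 and 20 s after thallium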
KCC2 secondary2 = KCC2 modulators without ouabain present, confirmation, cell-based, HEK293 KCC2, thallium flux, FluoZin2, secondary assay 2; shares compounds with KCC2 mod; thallium flux FluoZin2 fluorescence; actives lie on both sides; F/F0 rise rate, 10–20 s post-thallium; normalized thallium flux at 10 µM; 3,700 compounds, 23% hits; AID 1715, 2009;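 active = thallium flux slope more than 3 SD above or below the plate's solvent-only control mean, mostly below; inconclusive = the two repeat wells disagreed; inactive = no significant shift from solvent-only controls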
HEK counter1 = thallium flux modulation in parental HEK cells, confirmation, counter-screen for KCC2 modulator project, cell-based, counterscreen 1 | thallium flux rate (normalised fluorescence) at 10 µM | 3,700 compounds, 46% hits | HEK293 parental cells, thallium flux FluoZin2, ouabain; baseline-ratio fluorescence slope, 10–20 s after thallium | shares compounds with KCC2 mod;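 active = thallium flux rate significantly above the same plate's solvent-only control wells, beyond their mean plus 3 SD; inconclusive = the two replicate wells gave conflicting results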
KCC2 ouabain = KCC2 inhibitors and activators, ouabain retest, confirmation, HEK-KCC2 cells | shares compounds with KCC2 mod | HEK293-KCC2, thallium flux FluoZin2 fluorescence; bidirectional: low = inhibitor, high = activator | raw Tl+ flux slope (below DMSO = inhibition, above = activation) at 10 µM | 3,700 compounds, 48% hits;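 active = thallium flux slope beyond 3 SD from same-plate DMSO control mean in most replicates, usually higher, sometimes lower; inconclusive = repeat tests gave conflicting results; inactive = no significant difference from controls in most replicates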;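 note: slope of initial-normalized fluorescence between seconds 10 and 20 after thallium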
HEK293 Tl flux2 = native HEK Tl+ uptake effects, second counter-screen – HEK cells, counterscreen 2, counter-screen for KCC2 modulator project, confirmation; shares compounds with KCC2 mod; HEK293 parental, thallium flux FluoZin-2 fluorescence slope; thallium flux slope at 10 µM; 3,700 compounds, 33% hits; AID 1718, 2009;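 active = thallium flux slope above the same plate's solvent-control mean plus 3 SD in both duplicate wells; inconclusive = duplicate wells that disagreed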;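 note: run without ouabain in cells lacking the KCC2 cotransporter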
Numbers stand for hits; – = inactive; ? = inconclusive; · = no result shown.

SMILES | MT stabilizer | bCat nuc transl | Redox H2O2 prof | ROMK mod | KCC2 mod | KCC2 secondary | KCC2 bumet counter | KCC2 secondary2 | HEK counter1 | KCC2 ouabain | HEK293 Tl flux2
O=C(c1ccc(Cl)cc1)c1cnc2ccccn12 | – | · | – | – | -3.4 | – | – | – | – | – | –
O=C(COC(=O)C1(c2ccc(F)cc2)CCCC1)NC1CC1 | – | – | – | – | – | · | · | · | · | · | ·
O=C1N/C(=N\N=C\c2cccs2)SC1Cc1ccc(Cl)cc1Cl (stereo not drawn) | – | – | – | · | – | · | · | · | · | · | ·
COC(=O)C1C(=O)C2=C(CC1C)NC(C)=C(C(=O)OC(C)C)C2c1ccc(C)o1 (stereo not drawn) | – | – | – | – | · | – | – | – | – | – | –
S=C(N/N=C/c1ccccc1Cl)Nc1cccc(Cl)c1Cl | · | – | · | – | 7 | – | 0.045 | 0.047 | 0.031 | 0.048 | 0.026
O=C1OCCC1Sc1nnc(-c2ccc(F)cc2)n1Cc1ccccc1 (stereo not drawn) | – | – | – | – | – | · | · | · | · | · | ·
O=C(COC(=O)c1ccco1)Nc1nc2ccccc2s1 | – | – | – | – | · | · | · | · | · | · | ·
COc1cc(NC(=S)N2CCCCC2C)c(OC)cc1Cl (stereo not drawn) | – | – | – | – | – | · | · | · | · | · | ·
Cc1occc1-c1nnc(SCC(=O)c2ccc(F)cc2)n1Cc1ccco1 | – | · | – | · | -3.02 | – | ? | 0.0229 | 0.00548 | 0.0113 | –
Nc1ccc(C(=O)N2CCCC2)cc1 | – | – | – | – | – | · | · | · | · | · | ·
CCCCCOCC(O)CCC(=O)NN (stereo not drawn) | – | – | – | – | – | · | · | · | · | · | ·
Cc1cc(NC(=O)CSc2nc3cc(Cl)ccc3s2)no1 | – | – | – | – | – | · | · | · | · | · | ·
CC(/C=N/n1c(-c2ccccn2)n[nH]c1=S)=C\c1ccccc1 | · | – | · | · | 8.4 | – | 0.029 | – | 0.013 | ? | –
CSc1cccc(NC(=S)N2CCCN(Cc3ccc(F)cc3)C2)c1 | – | – | – | – | – | · | · | · | · | · | ·
C/C(=N\NC(=S)NCc1ccccc1)c1ccccc1 | – | – | – | – | 7.8 | – | 0.043 | – | 0.015 | 0.07 | –
CN1C(C(=O)NCCc2cccs2)CC2Cn3c(nc4cc5ccccc5cc43)C21 (stereo not drawn) | · | – | · | · | -2.8 | – | – | – | – | – | –
CNC(=S)N/N=C/c1c(C)cccc1Cl | · | – | · | · | 4.4 | – | 0.017 | – | 0.0085 | ? | –
Cc1oc(-c2ccccc2F)nc1CN1CCC(C(=O)NC2CCCc3ccccc32)CC1 (stereo not drawn) | – | – | – | · | – | · | · | · | · | · | ·
O=C(CSc1nnc(-c2ccco2)n1Cc1ccccc1)c1ccc(F)cc1 | – | – | – | · | -6.14 | – | ? | 0.0214 | 0.00545 | 0.0124 | ?
CCOc1ccccc1NC(=O)CSc1nnnn1Cc1ccccc1 | – | · | – | – | -2.6 | – | – | – | – | ? | –
COc1ccc(S(=O)(=O)CC2(O)CCN(C(=O)CC(C)C)CC2)cc1 | – | – | – | – | – | · | · | · | · | · | ·
O=C(CCNC(=O)c1ccccc1Cl)Nc1nc(-c2ccc(F)cc2)cs1 | – | – | – | · | -4.2 | – | – | – | – | 0.014 | –
COc1ccc(/C=C2\C(=O)NC(=S)N2C(=O)c2ccc(C)cc2)cc1 | – | – | – | – | 7.5 | – | 0.021 | 0.039 | 0.019 | 0.028 | 0.021
c1coc(CNc2nc(-c3cccs3)cs2)c1 | – | – | – | – | – | · | · | · | · | · | ·
COc1cccc(/C=N/Nc2snc(SC)c2C#N)c1O | – | – | – | – | 31 | 0.023 | 0.082 | – | 0.039 | 0.055 | 0.014
SMILES | MT stabilizer | bCat nuc transl | Redox H2O2 prof | ROMK mod | KCC2 mod | KCC2 secondary | KCC2 bumet counter | KCC2 secondary2 | HEK counter1 | KCC2 ouabain | HEK293 Tl flux2
Cc1[nH]n(-c2ccccc2)c(=O)c1C(=O)c1ccccc1 | · | – | · | – | 4.4 | – | 0.0085 | – | 0.012 | – | 0.014
Cc1nnc(SCC(=O)Nc2ccc3c(c2)OCO3)n(N)c1=O | – | – | – | – | – | · | · | · | · | · | ·
CCc1ccc(Nc2nnc(SCC(=O)Nc3sccc3C(N)=O)s2)cc1 | – | · | – | · | -4.92 | – | – | 0.0226 | – | ? | –
Cc1c(N=Nc2c(-c3ccc([N+](=O)[O-])cc3)[nH]n(C(N)=S)c2=O)cccc1[N+](=O)[O-] | – | – | – | – | – | · | · | · | · | · | ·
CC12CCC(C(=O)N3CCCCC3)([C@H](Br)C1=O)C2(C)C (stereo partly drawn) | · | – | · | · | – | · | · | · | · | · | ·
Nc1ccc2oc(-c3cccs3)nc2c1 | – | – | – | – | -3.9 | – | – | – | – | – | –
Cn1c(/N=C/c2ccc3c(c2)OCO3)nc2ccccc21 | – | – | – | – | -3.1 | – | – | ? | – | 0.017 | –
C=CCn1c(SCC#N)nc2c(c1=O)C(C)(C)Cc1ccccc1-2 | – | – | – | – | – | – | – | – | ? | – | –
Cc1cc(NC(=O)CN2C(=O)NC(C)(c3ccc(Cl)cc3)C2=O)no1 (stereo not drawn) | – | – | – | – | – | · | · | · | · | · | ·
CN(C)/C=N/c1c(C#N)cnn1-c1ccccc1 | – | – | – | – | · | · | · | · | · | · | ·

Source: PubChem BioAssay (several laboratories)
